Laboratory results reported in ChEMBL document CHEMBL2069235, “Synthesis and biological evaluation of tyrosine modified analogues of the α4β7 integrin inhibitor biotin-R₈ERY” (Bioorg Med Chem, 2012).
Active and inactive are the calls of the source. The calls are words filed in the database; no cut-off is given here. *1 amine or outer side, *2 acyl side, *3 side chain or, on linkers, in order; H or OH if unused. Where a SMILES comes first, the peptide text is derived from it. [ ]: non-standard residue; d: D form. The star is where a group is joined. X7 = O=C([C@H](Cc1ccc(-c2cccc([N+](=O)[O-])c2)cc1)N[*:1])[*:2]; Phe(4-(2-MeO-Ph)) = COc1ccccc1-c1ccc(C[C@H](N)C(=O)O)cc1; X3 = COc1cccc(OC)c1-c1ccc(C[C@H](N[*:1])C(=O)[*:2])cc1; X6 = COc1ccc(-c2ccc(C[C@H](N[*:1])C(=O)[*:2])cc2)cc1OC; X5 = N#Cc1ccc(-c2ccc(C[C@H](N[*:1])C(=O)[*:2])cc2)cc1; Bip(4'-Me) = Cc1ccc(-c2ccc(C[C@H](N)C(=O)O)cc2)cc1; X4 = O=C([C@H](Cc1ccc(C2=CCCCC2)cc1)N[*:1])[*:2]; Biotin = O=C1N[C@H]2[C@H](CS[C@H]2CCCCC(=O)*)N1; X1 = O=C([C@H](Cc1ccc(C2CCCCC2)cc1)N[*:1])[*:2]

How the values were obtained:
Format in all cases: cell-based
[1] = target: T1, Integrin alpha-4/beta-7 (Mus musculus) (UniProt Q00651+P26011); experiment: Inhibition of alpha4beta7 assessed as inhibition of Mn(2+)-activated adhesion of mouse TK-1 T cells to mouse MAdCAM-1 at 50 uM incubated for 1 hr by cell adhesion assay
Method in brief: (§1)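 TK-1 cells (mouse AKR/Cum α4β7+/α4β1− CD8 T lymphoma), grown at 37 °C in RPMI 1640 with 10% FCS and 0.05 mM β-mercaptoethanol, were washed and held 1 h at room temperature in HBSS/10 mM Hepes with peptide. They were then activated with 2 mM MnCl₂ and added at 10⁶ cells/well to glass slides coated with mouse MAdCAM-1-Fc (10 μg/ml, FBS-blocked). Adhesion ran 30 min.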

[2] = target: T1, Integrin alpha-4/beta-7 (Mus musculus); experiment: Inhibition of alpha4beta7 assessed as inhibition of Mn(2+)-activated adhesion of mouse TK-1 T cells to mouse MAdCAM-1 at 100 uM incubated for 1 hr by cell adhesion assay; method in brief: as §1
[3] = target: T1, Integrin alpha-4/beta-7 (Mus musculus); experiment: Inhibition of alpha4beta7 assessed as inhibition of Mn(2+)-activated adhesion of mouse TK-1 T cells to mouse MAdCAM-1 at 25 uM incubated for 1 hr by cell adhesion assay; method in brief: as §1
[4] = target: T1, Integrin alpha-4/beta-7 (Mus musculus); experiment: Inhibition of alpha4beta7 assessed as inhibition of Mn(2+)-activated adhesion of mouse TK-1 T cells to mouse MAdCAM-1 at <5 to 10 uM incubated for 1 hr by cell adhesion assay; method in brief: as §1

| SMILES | inhibition [1] [%] | inhibition [2] [%] | inhibition [3] | inhibition [4] |
| --- | --- | --- | --- | --- |
| N=C(N)NCCC[C@H](NC(=O)[C@H](CCCNC(=N)N)NC(=O)[C@H](CC(=O)O)NC(=O)[C@H](Cc1ccc(O)cc1)NC(=O)[C@@H](CCCNC(=N)N)NC(=O)[C@@H](CCCNC(=N)N)NC(=O)[C@@H](CCCNC(=N)N)NC(=O)[C@@H](CCCNC(=N)N)NC(=O)[C@@H](CCCNC(=N)N)NC(=O)[C@@H](CCCNC(=N)N)NC(=O)[C@@H](CCCNC(=N)N)NC(=O)[C@@H](CCCNC(=N)N)NC(=O)[C@@H](CCCNC(=N)N)NC(=O)CCCC[C@@H]1SC[C@@H]2NC(=O)N[C@@H]21)C(=O)N[C@@H](CCC(=O)O)C(=O)N[C@@H](Cc1ccc(O)cc1)C(=O)O | 66.4 | 71.3 |  |  |
| Cc1ccc(-c2ccc(C[C@H](NC(=O)[C@H](CCCNC(=N)N)NC(=O)[C@H](CCC(=O)O)NC(=O)[C@H](CCCNC(=N)N)NC(=O)[C@H](CCCNC(=N)N)NC(=O)[C@H](CCCNC(=N)N)NC(=O)[C@H](CCCNC(=N)N)NC(=O)[C@H](CCCNC(=N)N)NC(=O)[C@H](CCCNC(=N)N)NC(=O)[C@H](CCCNC(=N)N)NC(=O)[C@H](CCCNC(=N)N)NC(=O)CCCC[C@@H]3SC[C@@H]4NC(=O)N[C@@H]43)C(=O)O)cc2)cc1 (Biotin-RRRRRRRRER[Bip(4'-Me)]-OH) | 47.4 | 57.3 |  |  |
| COc1ccccc1-c1ccc(C[C@H](NC(=O)[C@H](CCCNC(=N)N)NC(=O)[C@H](CCC(=O)O)NC(=O)[C@H](CCCNC(=N)N)NC(=O)[C@H](CCCNC(=N)N)NC(=O)[C@H](CCCNC(=N)N)NC(=O)[C@H](CCCNC(=N)N)NC(=O)[C@H](CCCNC(=N)N)NC(=O)[C@H](CCCNC(=N)N)NC(=O)[C@H](CCCNC(=N)N)NC(=O)[C@H](CCCNC(=N)N)NC(=O)CCCC[C@@H]2SC[C@@H]3NC(=O)N[C@@H]32)C(=O)O)cc1 (Biotin-RRRRRRRRER[Phe(4-(2-MeO-Ph))]-OH) | 48.1 | 47.1 |  |  |
| COc1cccc(OC)c1-c1ccc(C[C@H](NC(=O)[C@H](CCCNC(=N)N)NC(=O)[C@H](CCC(=O)O)NC(=O)[C@H](CCCNC(=N)N)NC(=O)[C@H](CCCNC(=N)N)NC(=O)[C@H](CCCNC(=N)N)NC(=O)[C@H](CCCNC(=N)N)NC(=O)[C@H](CCCNC(=N)N)NC(=O)[C@H](CCCNC(=N)N)NC(=O)[C@H](CCCNC(=N)N)NC(=O)[C@H](CCCNC(=N)N)NC(=O)CCCC[C@@H]2SC[C@@H]3NC(=O)N[C@@H]32)C(=O)O)cc1 (Biotin-RRRRRRRRER[X3]-OH) | 38.3 | 50.9 |  |  |
| N#Cc1ccc(-c2ccc(C[C@H](NC(=O)[C@H](CCCNC(=N)N)NC(=O)[C@H](CCC(=O)O)NC(=O)[C@H](CCCNC(=N)N)NC(=O)[C@H](CCCNC(=N)N)NC(=O)[C@H](CCCNC(=N)N)NC(=O)[C@H](CCCNC(=N)N)NC(=O)[C@H](CCCNC(=N)N)NC(=O)[C@H](CCCNC(=N)N)NC(=O)[C@H](CCCNC(=N)N)NC(=O)[C@H](CCCNC(=N)N)NC(=O)CCCC[C@@H]3SC[C@@H]4NC(=O)N[C@@H]43)C(=O)O)cc2)cc1 (Biotin-RRRRRRRRER[X5]-OH) | 45 | 57 |  |  |
| COc1ccc(-c2ccc(C[C@H](NC(=O)[C@H](CCCNC(=N)N)NC(=O)[C@H](CCC(=O)O)NC(=O)[C@H](CCCNC(=N)N)NC(=O)[C@H](CCCNC(=N)N)NC(=O)[C@H](CCCNC(=N)N)NC(=O)[C@H](CCCNC(=N)N)NC(=O)[C@H](CCCNC(=N)N)NC(=O)[C@H](CCCNC(=N)N)NC(=O)[C@H](CCCNC(=N)N)NC(=O)[C@H](CCCNC(=N)N)NC(=O)CCCC[C@@H]3SC[C@@H]4NC(=O)N[C@@H]43)C(=O)O)cc2)cc1OC (Biotin-RRRRRRRRER[X6]-OH) | 37.9 | 50.1 |  |  |
| N=C(N)NCCC[C@H](NC(=O)CCCC[C@@H]1SC[C@@H]2NC(=O)N[C@@H]21)C(=O)N[C@@H](CCCNC(=N)N)C(=O)N[C@@H](CCCNC(=N)N)C(=O)N[C@@H](CCCNC(=N)N)C(=O)N[C@@H](CCCNC(=N)N)C(=O)N[C@@H](CCCNC(=N)N)C(=O)N[C@@H](CCCNC(=N)N)C(=O)N[C@@H](CCCNC(=N)N)C(=O)N[C@@H](CCC(=O)O)C(=O)N[C@@H](CCCNC(=N)N)C(=O)N[C@@H](Cc1ccc(-c2cccc([N+](=O)[O-])c2)cc1)C(=O)O (Biotin-RRRRRRRRER[X7]-OH) | 50.5 | 60.3 |  |  |

Next, values leading:

| inhibition [1] [%] | inhibition [2] [%] | inhibition [3] | inhibition [4] | SMILES |
| --- | --- | --- | --- | --- |
| 8.73 | 18.2 |  |  | N=C(N)NCCC[C@H](NC(=O)CCCC[C@@H]1SC[C@@H]2NC(=O)N[C@@H]21)C(=O)N[C@@H](CCCNC(=N)N)C(=O)N[C@@H](CCCNC(=N)N)C(=O)N[C@@H](CCCNC(=N)N)C(=O)N[C@@H](CCCNC(=N)N)C(=O)N[C@@H](CCCNC(=N)N)C(=O)N[C@@H](CCCNC(=N)N)C(=O)N[C@@H](CCCNC(=N)N)C(=O)N[C@@H](CCC(=O)O)C(=O)N[C@@H](CCCNC(=N)N)C(=O)N[C@@H](Cc1ccc(O)cc1)C(=O)O (Biotin-RRRRRRRRERY-OH) |
| 71.7 | 64.8 | Active | inactive | N=C(N)NCCC[C@H](NC(=O)CCCC[C@@H]1SC[C@@H]2NC(=O)N[C@@H]21)C(=O)N[C@@H](CCCNC(=N)N)C(=O)N[C@@H](CCCNC(=N)N)C(=O)N[C@@H](CCCNC(=N)N)C(=O)N[C@@H](CCCNC(=N)N)C(=O)N[C@@H](CCCNC(=N)N)C(=O)N[C@@H](CCCNC(=N)N)C(=O)N[C@@H](CCCNC(=N)N)C(=O)N[C@@H](CCC(=O)O)C(=O)N[C@@H](CCCNC(=N)N)C(=O)N[C@@H](Cc1ccc(C2CCCCC2)cc1)C(=O)O (Biotin-RRRRRRRRER[X1]-OH) |
| 49.7 | 59.1 |  |  | N=C(N)NCCC[C@H](NC(=O)CCCC[C@@H]1SC[C@@H]2NC(=O)N[C@@H]21)C(=O)N[C@@H](CCCNC(=N)N)C(=O)N[C@@H](CCCNC(=N)N)C(=O)N[C@@H](CCCNC(=N)N)C(=O)N[C@@H](CCCNC(=N)N)C(=O)N[C@@H](CCCNC(=N)N)C(=O)N[C@@H](CCCNC(=N)N)C(=O)N[C@@H](CCCNC(=N)N)C(=O)N[C@@H](CCC(=O)O)C(=O)N[C@@H](CCCNC(=N)N)C(=O)N[C@@H](Cc1ccc(C2=CCCCC2)cc1)C(=O)O (Biotin-RRRRRRRRER[X4]-OH) |
